Data as given in ChEMBL document CHEMBL4513216, “Probing the Open Global Health Chemical Diversity Library for Multistage-Active Starting Points for Next-Generation Antimalarials” (ACS Infect Dis, 2020).

Test: Toxicity liver stage against HepG2, at 10uM
Format: cell-based
Design: test concentration 10 uM, cell line HepG2-A16-CD81EGFP
Details: human, HepG2-A16-CD81EGFP cells; read-out: INHIBITION
Procedure, shortened: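 Uninfected HepG2-A16-CD81EGFP cells, 3 × 10^3 per well, 1536-well, plated on prespotted compound at 10 μM final, parasite-free screening media added to match infected plates; puromycin 10 μM positive, DMSO 0.5% negative; run in parallel with 48 h PbLuc assay at 37 °C, 5% CO2; viability by CellTiter-Glo luminescence, normalized to controls.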

Row | Structure (SMILES) | cytotoxicity at 10 µM
1 | Cc1cc(NC(=O)CSc2nc(=O)ccn2C(C)C)no1 | 0.841%
2 | COc1ccccc1CN(Cc1nc(Cc2ccccc2)no1)C1CC1 | 9.54%
3 | O=C(C1CCCCC1)N1C[C@@H]2CCN(c3cnccn3)C[C@@H]2C1 | 5.68%
4 | Cc1ncc2c(n1)CN(Cc1nnc(Cc3ccccc3)o1)CC2 | 1.13%
5 | Cc1cc(C[C@@H]2COC[C@H]2NCc2ccc(Br)s2)on1 | 3.6%
6 | CC(C)NS(=O)(=O)c1cc(C(=O)O)cc(-c2ccc3c(c2)OCCO3)c1 | -2.34%
7 | CCN(C)Cc1n[nH]c(=O)n1-c1cc(F)ccc1C | 11.4%
8 | COc1ccc(Cl)cc1C(=O)NCc1cnn(C)c1C | 6.81%
9 | Cc1cc(CN2C[C@@H]3CCCO[C@@H]3[C@H](N(C)C(C)C)C2)no1 | 2.44%
10 | CNc1cc2c(nn1)CCN(C(=O)c1cccc3c1OCO3)C2 | -10.6%
11 | CC(c1ccncn1)N(C)S(=O)(=O)NCc1ccccc1 (stereo not given) | -81.5%
12 | O=C(NC1CC1)N1CCc2ccc(=O)n(CC3CC3)c2CC1 | -4.63%
13 | CC(C)c1nnc(NC(=O)Cc2csc(-c3nnc[nH]3)n2)s1 | -47.2%
14 | CC(CNC(=O)c1cccnc1Oc1cccnc1)N(C)C (stereo not given) | -14%
15 | Cc1ccnc(C2CCN(CCCOc3ccccc3F)C2)n1 (stereo not given) | 6.04%
16 | COCCN1CC[C@@H]2CN(Cc3nccn3C)C[C@@H]2C1 | -76.5%
17 | Cc1ccc(N2CCCC(NCC(=O)NC3CCOCC3)C2)nn1 (stereo not given) | 3.08%
18 | Cc1cccc(N2CCOCC3(C2)CN(c2cccnc2)C(=O)CO3)n1 (stereo not given) | -4.96%
19 | O=C1COC2(CCN(Cc3ccco3)CC2)CN1Cc1cccnc1 | -4.25%
20 | COc1cccc(-c2cnc3n2CCC32CCN(S(C)(=O)=O)CC2)c1 | -2.2%
21 | Cc1ccc(N2C[C@H]3OCC[C@H]3[C@H](C(=O)NC3CCC3)C2)nn1 | -69.9%
22 | COc1ccccc1N(C)Cc1nc2c(cnn2C)c(=O)[nH]1 | -8.48%
23 | CC1CCC(O)(CN2CCN(CCNC(=O)C3CCC3)CC2)CC1 (stereo not given) | -0.118%

Row | Structure (SMILES) | cytotoxicity at 10 µM
24 | CCn1nnc2c1C(COC)CN(C(=O)Cc1ccccn1)C2 (stereo not given) | 4.64%
25 | CC(C)n1cc(S(=O)(=O)N2CCCCCC2)cn1 | 10%
26 | O=C(COCC(F)(F)C(F)F)N1CCC2(CCCN(CC3CC3)C2=O)C1 (stereo not given) | 4.46%
27 | O[C@H]1CN(c2nc(-c3ccccc3)no2)C[C@@H]1N1CCOCC1 | -20.8%
28 | COCCN1CCC2(CCCN(Cc3ccoc3)C2)C1=O (stereo not given) | 0.582%
29 | CSc1ccccc1CN1CCCn2nc(CNC(=O)N(C)C)cc2C1 | -25.5%
30 | Cc1cnn(C2CN(CC(=O)NCCCc3ccccc3)C2)c1 | 0.555%
31 | O=C1CCN(C(=O)C2(c3ccc(F)cc3)CCCCC2)CCN1 | -7.4%
32 | CS(=O)(=O)N1Cc2ccccc2CC2(CCN(Cc3ccccn3)C2)C1 (stereo not given) | 4.51%
33 | CCC1CN(C(=O)c2cc(C(C)=O)c(C)[nH]c2=O)CCN1C(C)C (stereo not given) | 6.03%
34 | Cc1nc[nH]c1-c1nnc(SCC(=O)O)n1-c1ccccc1C(F)(F)F | 0.0448%
35 | CCN1CCN(C(=O)NC(C)c2noc(-c3ccccc3)n2)CC1 (stereo not given) | -15.5%
36 | COc1ccccc1OCCNC(=O)NCC(C)C | 7.54%
37 | Cc1ccccc1-n1ncc2c(=O)n(CCN3CCCCC3)cnc21 | -8.47%
38 | CCc1nccn1CCC(=O)N1CC[C@@H](c2sccc2C)[C@H](O)C1 | -6.04%
39 | CCOCc1ncn2c1CN(C(=O)Nc1ccccc1CC)CC2 | 7.45%
40 | COCc1ncc(CN(Cc2ccncc2)Cc2ccc(C)s2)cn1 | -47%
41 | CSc1nccn1-c1cccc(C(=O)NCCC(=O)NC(C)C)c1 | 0.153%
42 | Cc1nc(C2CCN(C(=O)c3cccnc3)CC2)c2sccn12 | -5.35%
43 | CCCOCCNc1nc2c(s1)c(C)nn2C | -15.9%
44 | COCCc1noc(CN2CCCC2c2c(C)nn(C)c2C)n1 (stereo not given) | -5.73%
45 | Cc1ccn(-c2ccc(C(=O)N3CCCC(C(N)=O)C3)cc2)n1 (stereo not given) | -5.38%
